Measured values: ChEMBL document CHEMBL1121546, “Studies on antimicrobial agents. 1. Synthesis and relation between the antimicrobial activities and certain physicochemical properties of some N'-(pyridinoacetyl) fatty acid hydrazides” (1980)

What was measured:
Trichophyton benhamiae = experiment: Minimum inhibitory concentration was evaluated in vitro againist P. Trichophyton mentagrophytes 9129; format: functional, Arthroderma benhamiae
Procedure, shortened: (§1)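 Compounds in water, 50% Me₂SO–water or 100% Me₂SO. Disk-plate prescreen, with those active at 1000 μg/mL then titrated by autodilution. Fungi were grown in proteose peptone no. 3 maltose at 23 °C for 3-5 days. MIC was read as the lowest drug level showing no turbidity.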

Aspergillus niger = experiment: Minimum inhibitory concentration was evaluated in vitro againist P. As. niger 16404; format: functional; procedure, shortened: as §1
Escherichia coli = experiment: Minimum inhibitory concentration was evaluated in vitro againist Escherichia coli Vogel; format: functional
Procedure, shortened: (§2)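 Compounds dissolved in water, 50% Me₂SO–water or 100% Me₂SO. They were first screened by disk-plate, and those active at 1000 μg/mL went on to the autotitration method using an automatic diluting device. Bacteria were inoculated into tryptose phosphate broth and incubated at 37 °C for 18-20 h. MIC is the lowest drug level giving complete absence of growth (turbidity).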

Klebsiella pneumoniae = experiment: Minimum inhibitory concentration was evaluated in vitro againist Klebsiella pneumoniae 39645; format: functional; procedure, shortened: as §2
Staphylococcus aureus = experiment: Minimum inhibitory concentration was evaluated in vitro againist Staphylococcus aureus Smith.; format: functional; procedure, shortened: as §2
Proteus vulgaris = experiment: Minimum inhibitory concentration was evaluated in vitro againist Proteus vulgaris 9920; format: functional; procedure, shortened: as §2
Candida albicans = experiment: Minimum inhibitory concentration was evaluated in vitro againist P. Candida albicans 10231; format: functional; procedure, shortened: as §1
Streptococcus pyogenes = experiment: Minimum inhibitory concentration was evaluated in vitro againist P. Streptococcus pyogenes C-203; format: functional; procedure, shortened: as §2
Proteus mirabilis = experiment: Minimum inhibitory concentration was evaluated in vitro againist Proteus mirabilis MGH-1; format: functional; procedure, shortened: as §2
Pseudomonas aeruginosa = experiment: Minimum inhibitory concentration was evaluated in vitro againist P. Ps. aeruginosa MGH-2; format: functional; procedure, shortened: as §2

Row | MIC (Trichophyton benhamiae) [µM] | MIC (Aspergillus niger) [µM] | MIC (Escherichia coli) [µM] | MIC (Klebsiella pneumoniae) [µM] | MIC (Staphylococcus aureus) [µM] | MIC (Proteus vulgaris) [µM] | MIC (Candida albicans) [µM] | MIC (Streptococcus pyogenes) [µM] | MIC (Proteus mirabilis) [µM] | MIC (Pseudomonas aeruginosa) [µM] | Compound
1 | 1500 | 1500 | > 1500 | > 1500 | 366 | > 1500 | 730 | 370 | > 1500 | > 1500 | CCCCCCCCCC(=O)NNC(=O)C[n+]1ccccc1
2 | > 17 | > 34 | > 69 | > 69 | > 17 | > 69 | > 17 | 1.1 | > 69 | > 34 | CCCCCCCC/C=C\CCCCCCCC(=O)NNC(=O)C[n+]1ccccc1
3 | 170 | 170 | 340 | 680 | 85 | 680 | 170 | 42 | 1400 | 340 | CCCCCCCCCCCC(=O)NNC(=O)C[n+]1ccccc1
4 | > 1600 | > 1600 | > 1600 | > 1600 | > 1600 | > 1600 | > 1600 | 1600 | > 1600 | > 1600 | CCCCCCCC(=O)NNC(=O)C[n+]1ccccc1
5 | > 17 | > 34 | > 69 | > 69 | > 34 | > 69 | > 17 | 1.1 | > 69 | > 34 | CCCCCCCCCCCCCCCCCC(=O)NNC(=O)C[n+]1ccccc1
6 | 37 | 37 | > 37 | > 74 | 4.6 | > 74 | 18 | 9.1 | > 74 | > 37 | CCCCCCCCCCCCCCCC(=O)NNC(=O)C[n+]1ccccc1
7 | 39 | 39 | > 39 | > 79 | 19.6 | > 79 | 19.6 | 9.8 | > 79 | > 39 | CCCCCCCCCCCCCC(=O)NNC(=O)C[n+]1ccccc1
